Measured values taken from the RNAGym collection of RNA variant scans (doi:10.1126/science.aae0568).
Variants at the floor of the assay were thinned out.

B1: tRNA (parent)
chain: GUUCCGUUGGCGUAAUGGUAACGCGUCUCCCUCCUAAGGAGAAGACUGCGGGUUCGAGUCCCGUACGGAACG

Variants of: B1
Assay: yeast fitness relative to wild type (ratio to wild type); higher = fitter; tRNA-Arg(CCU), competitive growth, 37 C, YPD
How it was run: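 A pool of Saccharomyces cerevisiae strains, each with a tRNA-Arg(CCU) gene variant at the native genomic locus, was competed in YPD at 37°C for 24 hours across six parallel replicates. The variants had been chemically synthesised at a 3% per-site mutation rate over 69 sites, and gene amplicons before and after competition were read by 100-nucleotide paired-end sequencing. Darwinian fitness relative to wild type rested on changes in genotype frequencies. Genotypes required ≥ 100 starting reads, and estimates < 0.5 were set to 0.5.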

For GGUCCGUUGGCGUAAUGGUAACGCGUCUCCCUCCUAAGAAGAAGACUGCGGGUUCGAGUCGCGUACGGAACG [U2G G39A C61G], which yeast fitness is on record?
The yeast fitness was ≤ 0.5.

Which yeast fitness does the source give for GUUCCGUUGGCGUAAUGGUAACACGUCUGCCGCGUGAGGAGAAGACUGCGGGUUCGAGUCCUGUACGGAACG [G23A C29G U32G C34G A36G C62U] here?
The yeast fitness was ≤ 0.5.

For GUGUCGUUGGCGUAAUGGUGACGCGUCUCCCUCCAAAGGAGAAGACUGCGGGUUCGAAUCCCGUACUGAACG [U3G C4U A20G U35A G58A G67U], which yeast fitness is on record?
The yeast fitness was ≤ 0.5.

With GUUCCGUUGGCGUAAUGGUAACGCGUCUCCCUCCGAAGGGGAAGACUGCGGGUGCGAGUCCCGUACGGAACG [U35G A40G U54G] as the variant, how does the yeast fitness read?
Its yeast fitness is ≤ 0.5.

For GUUUCGUUGGCGUAAUGGUAACGCGUCUCCCUCCCAAGGAGAAGACUGCGGGUUCGAGUCCCGUACGGAACG [C4U U35C], which yeast fitness is on record?
The yeast fitness was 0.715.

Which yeast fitness does the source give for GUUCCGUUGGCGUAAUGGUAACGCGUCUCCCUCCUAAGGACGAGACUGCGAGUUCGAGUCCCGUACGGCACG [G41C A42G G51A A69C] here?
Its yeast fitness is ≤ 0.5.

With GUUCGGCUGGCGUAAUGGUAACACGUCUCCCUCCUAAGGAGAAGACUGCGGGUUCGAGUCCCGUACGGAACG [C5G U7C G23A] as the variant, how does the yeast fitness read?
Its yeast fitness is ≤ 0.5.

With GUUCCAUUGGCGUAAUGGUAACGCGGCUCCCUCCUAAGGAGAAGACUACGGGUUCGAGUCUCGUACGGAACG [G6A U26G G48A C61U] as the variant, how does the yeast fitness read?
The yeast fitness was 0.684.

With GUUCCGUUGGCGUAAUGGUAACGCGUCUCGCUCCUAAGGAGAAGAAGGAGGAUUCGACUCCCGGGCGGGACG [C30G C46A U47G C49A G52A G58C U64G A65G A69G] as the variant, how does the yeast fitness read?
The yeast fitness was ≤ 0.5.

With GUUCCAUUGGCGUAAUGGUAACGCGUCUGCCUCCUAACGGGAAGCCUGCGGGUUCGAGUCCCGUACGGAACG [G6A C29G G38C A40G A45C] as the variant, how does the yeast fitness read?
The yeast fitness was ≤ 0.5.

For GUUCCCUUGGCGUAAUGGUAACGCGUCUCCCUCCUAAGGAGAAGACUGCGGCUUCGAGUCCCGUACGGAACG [G6C G52C], which yeast fitness is on record?
Its yeast fitness is 0.653.

For GUUCCGUAGGCGUAAUGGCAACGCGUCUCCCUCCUAAGGAGAAGACUCCGGGUUCGAGACUCGUAUGGAACG [U8A U19C G48C U59A C61U C66U], which yeast fitness is on record?
Its yeast fitness is ≤ 0.5.

Which yeast fitness does the source give for GUUCCGUUGGCGUAAUGGUAAGGCGUCUCCGUCCUAAGGAGAAGACUGCGGGUUCGAGUCCCGUAUGGAACG [C22G C31G C66U] here?
Its yeast fitness is 0.64.

With GUUCCGUUGGCGUGAUGGUAACGCGUCUCCCUCCUAAGGAGUACACUGCGGGUACGAGUCCCGUACGGAACG [A14G A42U G44C U54A] as the variant, how does the yeast fitness read?
The yeast fitness was ≤ 0.5.

Which yeast fitness does the source give for GUUCCGUUGGCGUAAUGGUUACGCGCCUCCCUCCUAAGGAGAAGACUGCGGGUUCGAGUCCGGUACGGAACG [A20U U26C C62G] here?
Its yeast fitness is ≤ 0.5.

For GUUCAGUUGGCGUAAUGGUAACGCGUCUCCCUCCUAAGGAGAAGACUGCGGGUUCGAGUCCCGUACCGAACG [C5A G67C], which yeast fitness is on record?
Its yeast fitness is 1.03.

With GUUCCGUUGGCGUAAUGAUAACGCGUCUCCCCCCUAAGGAGAAGACUGCGGGUUCGAGUCCCGUACGGCACG [G18A U32C A69C] as the variant, how does the yeast fitness read?
Its yeast fitness is 0.549.

For GUUCCGUUGGCGUAAUGGUAACGCGUCUUCCUCCUAAAGAGAAGACUCCGGGUUCGGGUCCCGUACGGAACG [C29U G38A G48C A57G], which yeast fitness is on record?
The yeast fitness was ≤ 0.5.

For GUUCCGUUGGCGUAUUGGUAACGCGUCUCCUUCCUAAGGAGAAGAGUGCGGGUUCGAGUCCCGUGCGGAUCG [A15U C31U C46G A65G A70U], which yeast fitness is on record?
The yeast fitness was ≤ 0.5.

With GUUCCGUUGGCGUAAUGGUAACGCGUCUCCCCCGUAAGGAGAAGACUGCGGGUUCGAGUCCCGUUCGGAGCG [U32C C34G A65U A70G] as the variant, how does the yeast fitness read?
The yeast fitness was ≤ 0.5.

For GUUCCGUUGGCGUAAUGGUAACGCGGCUCCCUCCUACAGAGGACGCUGUGGGUUCGAGUCCCGUUCGGAACG [U26G A37C G38A A42G G44C A45G C49U A65U], which yeast fitness is on record?
The yeast fitness was ≤ 0.5.

Which yeast fitness does the source give for GGUCCGUUGGCGUAAUGGUAACGCGUCUCCUUCCUAAGGAGAAGACUCCGGGUUCGAGUCCCGUACCGAACG [U2G C31U G48C G67C] here?
Its yeast fitness is 0.702.

With GUUCCGUUGGCGUAAUGAUAACGCGUCUCCCUCCUACGGAGAAGACUGCGGGUUUGGGUCCCGUACGGAACG [G18A A37C C55U A57G] as the variant, how does the yeast fitness read?
Its yeast fitness is ≤ 0.5.

Which yeast fitness does the source give for GUUCCGUUGGCGUUGUGGUAACGCGUCUCCCUCGUAAGGAGAAGACUGCGGGUUCGAGUCUCGUACGGACCG [A14U A15G C34G C61U A70C] here?
The yeast fitness was ≤ 0.5.

With GUUCCGUUGGCGUAAUGGUAACGCGUAUCCUUCCUAAGGAGAAGACUGCGGGUUCGAGUCCCGUACGGAACG [C27A C31U] as the variant, how does the yeast fitness read?
The yeast fitness was 0.941.

With GUUCCGUUGGCGCAAUGGUAACGCGUCUCCUUCCUAAGGAGAACACUGCGGGUUCGAGUCCCGUACGGAACG [U13C C31U G44C] as the variant, how does the yeast fitness read?
Its yeast fitness is 0.844.

For GUUGCGUUGGUGUAAUGGUAACGCGUCUCCCUACUAAGGAGAAGACUGCGGGUUCGAGCCCCGUACGGAACG [C4G C11U C33A U59C], which yeast fitness is on record?
Its yeast fitness is 0.707.

Which yeast fitness does the source give for GUUCCGUUGGCGUAAUGGUAACGCGUCUCCCUCCUAAGGGGAAGACUGCGGGUUCCAGUCCCGUACGGAACG [A40G G56C] here?
The yeast fitness was 0.725.

For GUUACGUUGGCGUAAUGGUUACGCGUCACCUUCCUAAGGAGAAGACUGCGGGUUGGCGUCCCGUACGGAACG [C4A A20U U28A C31U C55G A57C], which yeast fitness is on record?
Its yeast fitness is ≤ 0.5.

With GUUCCGUUGGCGUAAUGGUAAGGUGUCUCCCUCCUAAGGAGACGACUGCGGGUUCGAGUCCCGUACGGAUCG [C22G C24U A43C A70U] as the variant, how does the yeast fitness read?
Its yeast fitness is ≤ 0.5.

With GUUCCCUUGGCGUAAUGGUAACGCGUCUCCCUCCUAAGGAGAAGACUGCGGGUUCAAGUGCCGUACGGAACG [G6C G56A C60G] as the variant, how does the yeast fitness read?
Its yeast fitness is ≤ 0.5.

For GUUCCGCUGGAGUAAUGGUAACGCGUCUCCCUCCUAAGGAGAAGACUGCGGGUUCGAGUCCCGUACGGAACG [U7C C11A], which yeast fitness is on record?
The yeast fitness was 0.556.

Which yeast fitness does the source give for GUUCCGUCGGCGUAACGGUCACGGGUCUCCCUCCUAAGGAGAAGACUGCGGGUUAGAGUCCCGUACGGAACG [U8C U16C A20C C24G C55A] here?
Its yeast fitness is 0.729.

With GUUCCGUUGGCGUAAUGGUAACGCGUCUCCCCCCUAACGAGAAGACUGCGGGUUCGAGUCCCGUACGCCACG [U32C G38C G68C A69C] as the variant, how does the yeast fitness read?
Its yeast fitness is 0.589.

Which yeast fitness does the source give for GUUCCGUUGGCGUAAUGGUUACGCGUCUCUCUCCUAAGGAGAAGACUGCGGGUUCGGGUCCCGUUCGGAACG [A20U C30U A57G A65U] here?
Its yeast fitness is ≤ 0.5.

For GUUCCGUUGGCGUAAUGGUAACGCGUCUUCCUCCUAAGGAGAAGAGUGCGAAUUCGAGUCCCGUACGGAACG [C29U C46G G51A G52A], which yeast fitness is on record?
The yeast fitness was ≤ 0.5.

For GUUCAGUUGGCGUAAUGGUAACGCGUCUCCCUCCUAAGGAGAAGACUGCGGGUUCGAGUGCCGUACGGAACG [C5A C60G], which yeast fitness is on record?
Its yeast fitness is 0.551.
